Converted amounts (≈) assume the structure as drawn.
Tests used:
[1] = system: Staphylococcus aureus; assay: Antibacterial activity against Staphylococcus aureus ATCC 29213 by CLSI method; format: functional
Summary of the method: (§1)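 Broth microdilution MIC in liquid medium following CLSI methods, with ATCC strains. Each run was accepted only if comparator antibiotics fell within their recommended quality-control ranges for the appropriate ATCC strain.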

[2] = system: Staphylococcus aureus; assay: Antibacterial activity against Staphylococcus aureus ATCC 29213 by CLSI method in presence of human 50% serum; format: functional; summary of the method: as §1
[3] = system: Enterococcus faecalis; assay: Antibacterial activity against Enterococcus faecalis ATCC 29212 by CLSI method; format: functional; summary of the method: as §1
[4] = system: Enterococcus faecium; assay: Antibacterial activity against Enterococcus faecium ATCC 49624 by CLSI method; format: functional; summary of the method: as §1
[5] = system: Streptococcus pneumoniae; assay: Antibacterial activity against Streptococcus pneumoniae ATCC 10015 by CLSI method; format: functional; summary of the method: as §1
[6] = system: Rattus norvegicus; assay: Dose normalized AUC in rat at 30 mg/kg, po; format: ADME, organism-based; set-up: dose 30 mg/kg, route oral; details: in vivo

| SMILES | MIC [1] [µg/mL] | MIC [2] [µg/mL] | MIC [3] [µg/mL] | MIC [4] [µg/mL] | MIC [5] [µg/mL] | AUC/dose [6] [microg.hr/mL per mg/kg] |
| --- | --- | --- | --- | --- | --- | --- |
| NC(=O)Nc1nc2cc(-c3cncc(F)c3)cc(-c3ncccn3)c2[nH]1 | > 8 | > 8 |  |  |  |  |
| CCCC(=O)Nc1nc2cc(-c3cncc(F)c3)cc(-c3ncccn3)c2[nH]1 | > 8 | > 8 |  |  |  |  |
| CNCC(=O)Nc1nc2cc(-c3cncc(F)c3)cc(-c3ncccn3)c2[nH]1 | > 8 | > 8 | > 8 | > 8 | > 8 |  |
| CCOC(=O)Nc1nc2cc(-c3cncc(F)c3)cc(-c3ncccn3)c2[nH]1 | 0.016 (≈ 0.0423 µM) | > 8 | 0.016 (≈ 0.0423 µM) | 0.016 (≈ 0.0423 µM) | 0.008 (≈ 0.0211 µM) |  |
| COCC(=O)Nc1nc2cc(-c3cncc(F)c3)cc(-c3ncccn3)c2[nH]1 | 0.064 (≈ 0.169 µM) | 8 | 0.032 (≈ 0.0846 µM) | 0.032 (≈ 0.0846 µM) | 0.032 (≈ 0.0846 µM) |  |
| CCNC(=O)Nc1nc2cc(-c3cccnc3)c(F)c(-n3cccn3)c2[nH]1 | 0.25 (≈ 0.684 µM) | 2 | 0.063 (≈ 0.172 µM) |  | 0.032 (≈ 0.0876 µM) | 10.8 |
| CCNC(=O)Nc1nc2cc(-c3ccc(CN4CCOCC4)nc3)c(F)c(-n3cccn3)c2[nH]1 | 0.25 (≈ 0.538 µM) | 1 | 0.125 (≈ 0.269 µM) | 0.5 (≈ 1.08 µM) | 0.016 (≈ 0.0344 µM) | 13.8 |
| CCNC(=O)Nc1nc2cc(-c3ccc(CN4CCOCC4)nc3)c(F)c(-n3cc(C)cn3)c2[nH]1 | 0.063 (≈ 0.132 µM) | 0.5 | 0.063 (≈ 0.132 µM) | 0.25 (≈ 0.522 µM) | 0.016 (≈ 0.0334 µM) | 1.9 |
| CCNC(=O)Nc1nc2cc(-c3cc(C)n(Cc4ccccn4)c(=O)c3)c(F)c(-n3cc(C)cn3)c2[nH]1 | 0.016 (≈ 0.032 µM) | 0.125 | 0.016 (≈ 0.032 µM) | 0.032 (≈ 0.0639 µM) | 0.008 (≈ 0.016 µM) | 0.2 |
| CCNC(=O)Nc1nc2cc(-c3ccc(C(C)O)nc3)c(F)c(-n3cccn3)c2[nH]1 (configuration not stated) | 0.125 (≈ 0.305 µM) | 3 | 0.125 (≈ 0.305 µM) | 0.5 (≈ 1.22 µM) | 0.032 (≈ 0.0782 µM) |  |
| CCNC(=O)Nc1nc2cc(-c3ccc(C(O)CC)nc3)c(F)c(-n3cccn3)c2[nH]1 (configuration not stated) | 0.063 (≈ 0.149 µM) | 2 | 0.125 (≈ 0.295 µM) | 0.25 (≈ 0.59 µM) | 0.032 (≈ 0.0756 µM) | 7.2 |
| CCNC(=O)Nc1nc2cc(-c3ccc([C@H](O)CC)nc3)c(F)c(-n3cccn3)c2[nH]1 | 0.25 (≈ 0.59 µM) | 4 | 0.063 (≈ 0.149 µM) | 0.25 (≈ 0.59 µM) | 0.063 (≈ 0.149 µM) |  |
| CCNC(=O)Nc1nc2cc(-c3cnc(C(C)(C)O)nc3)cc([C@@H]3CCCO3)c2[nH]1 | 1 (≈ 2.44 µM) | 2 | 1 (≈ 2.44 µM) | 2 (≈ 4.87 µM) | 0.5 (≈ 1.22 µM) |  |
| CCNC(=O)Nc1nc2cc(-c3cnc(C(C)(C)O)nc3)c(F)c([C@@H]3CCCO3)c2[nH]1 | 0.5 (≈ 1.17 µM) | 4 | 0.5 (≈ 1.17 µM) | 2 (≈ 4.67 µM) | 0.25 (≈ 0.583 µM) |  |
| CCNC(=O)Nc1nc2c(-n3cccn3)cc(-c3cccnc3)cc2[nH]1 | 0.25 (≈ 0.72 µM) | 4 | 0.063 (≈ 0.181 µM) |  | 0.016 (≈ 0.0461 µM) | 5.7 |
| CCNC(=O)Nc1nc2cc(-c3cccnc3)cc(C3CCCO3)c2[nH]1 (racemic) | 1 (≈ 2.85 µM) | 4 | 0.25 (≈ 0.711 µM) |  | 0.125 (≈ 0.356 µM) |  |
| CCNC(=O)Nc1nc2cc(-c3ccn(C)c(=O)c3)cc(C3CCCO3)c2[nH]1 (racemic) | 0.75 (≈ 1.97 µM) | 0.75 | 0.25 (≈ 0.655 µM) | 0.25 (≈ 0.655 µM) | 0.016 (≈ 0.0419 µM) |  |
| CCNC(=O)Nc1nc2cc(-c3cc(C)n(Cc4ccccn4)c(=O)c3)cc(C3CCCO3)c2[nH]1 (racemic) | 0.125 (≈ 0.265 µM) | 0.25 | 0.125 (≈ 0.265 µM) | 0.25 (≈ 0.529 µM) | 0.008 (≈ 0.0169 µM) |  |
| CCNC(=O)Nc1nc2cc(-c3cnc(C(C)(C)O)nc3)c(F)c(C3CCCO3)c2[nH]1 (racemic) | 0.063 (≈ 0.147 µM) | 0.5 | 0.125 (≈ 0.292 µM) | 0.5 (≈ 1.17 µM) | 0.032 (≈ 0.0747 µM) |  |
